The values below come from ChEMBL document CHEMBL1128507, “Design and synthesis of potent retinoid X receptor selective ligands that induce apoptosis in leukemia cells” (J Med Chem, 1995).

The target in test [1] is T1, Retinoic acid receptor RXR-alpha (Homo sapiens, UniProt P19793).
T1 sequence (P19793 whole entry): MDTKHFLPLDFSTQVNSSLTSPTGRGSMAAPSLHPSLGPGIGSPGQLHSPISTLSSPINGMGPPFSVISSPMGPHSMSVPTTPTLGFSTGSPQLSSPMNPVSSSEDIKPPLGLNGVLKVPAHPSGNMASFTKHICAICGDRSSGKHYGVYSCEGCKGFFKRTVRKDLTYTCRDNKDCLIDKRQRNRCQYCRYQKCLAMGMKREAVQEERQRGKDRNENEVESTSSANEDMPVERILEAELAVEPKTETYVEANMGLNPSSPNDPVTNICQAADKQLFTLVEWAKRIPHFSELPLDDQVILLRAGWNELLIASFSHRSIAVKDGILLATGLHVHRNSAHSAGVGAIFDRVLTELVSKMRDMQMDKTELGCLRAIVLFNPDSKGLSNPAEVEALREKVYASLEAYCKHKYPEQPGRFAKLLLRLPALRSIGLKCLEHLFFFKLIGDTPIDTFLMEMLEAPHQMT
As to the kind of experiment: Ability to bind directly to Retinoic acid receptor RXR-alpha was evaluated in a competitive binding assay.

Test [2] concerns the target T1, Retinoic acid receptor RXR-alpha. As to the kind of experiment: Ability to activate gene expression at Retinoic acid receptor RXR-alpha was evaluated in a cotransfection assay.
Test [3] has as its target T2, Retinoic acid receptor RXR-gamma (Mus musculus, UniProt P28705).
T2 sequence (P28705 whole entry): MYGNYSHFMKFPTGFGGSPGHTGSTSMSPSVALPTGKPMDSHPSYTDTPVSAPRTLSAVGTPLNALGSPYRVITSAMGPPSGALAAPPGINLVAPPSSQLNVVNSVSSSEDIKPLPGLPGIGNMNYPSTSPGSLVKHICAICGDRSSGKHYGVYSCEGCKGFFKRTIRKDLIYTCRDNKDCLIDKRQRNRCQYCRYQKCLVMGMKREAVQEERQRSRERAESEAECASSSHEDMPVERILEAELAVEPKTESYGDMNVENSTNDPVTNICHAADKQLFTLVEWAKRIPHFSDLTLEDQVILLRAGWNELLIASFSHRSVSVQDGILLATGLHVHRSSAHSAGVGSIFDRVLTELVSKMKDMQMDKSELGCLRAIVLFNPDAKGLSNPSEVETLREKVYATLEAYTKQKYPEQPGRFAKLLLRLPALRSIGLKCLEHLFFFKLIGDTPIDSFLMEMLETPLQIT
As to the kind of experiment: Binding affinity to Retinoic acid receptor RXR-gamma was evaluated in a competitive binding assay. Summed up:
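Receptor from baculovirus. Competition binding used [3H]-9-cis-RA as the radioligand for RXRs. Kd was calculated with the Cheng-Prussof equation. Values are mean ± SEM of about three experiments, or a single experiment in triplicate.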

Test [4] addresses T2, Retinoic acid receptor RXR-gamma. Briefly: Ability to activate gene expression at Retinoic acid receptor RXR-gamma was evaluated in a cotransfection assay. In short, it runs like this: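 CV-1 cells cotransfected with the RXR-gamma receptor, using an automated 96-well format. Values are either one experiment in triplicate or the mean ± SEM of at least two experiments, each in triplicate.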

Test [5] concerns the target T3, Retinoic acid receptor RXR-beta (Mus musculus, UniProt P28704).
T3 sequence (P28704 whole entry): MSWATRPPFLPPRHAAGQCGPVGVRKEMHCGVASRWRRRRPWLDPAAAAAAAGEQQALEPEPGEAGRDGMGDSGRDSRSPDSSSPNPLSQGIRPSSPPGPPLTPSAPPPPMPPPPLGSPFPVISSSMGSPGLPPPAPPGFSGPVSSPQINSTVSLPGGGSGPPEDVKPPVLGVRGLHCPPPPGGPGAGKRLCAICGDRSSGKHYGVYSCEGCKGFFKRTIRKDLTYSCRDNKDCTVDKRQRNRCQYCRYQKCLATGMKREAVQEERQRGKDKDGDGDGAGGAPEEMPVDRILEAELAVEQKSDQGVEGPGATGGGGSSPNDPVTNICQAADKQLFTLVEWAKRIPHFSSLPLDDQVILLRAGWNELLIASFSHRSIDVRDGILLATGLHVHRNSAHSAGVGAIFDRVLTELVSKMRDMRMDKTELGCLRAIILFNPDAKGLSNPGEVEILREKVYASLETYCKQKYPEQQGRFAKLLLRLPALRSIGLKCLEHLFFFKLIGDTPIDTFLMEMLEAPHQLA
Briefly: Binding affinity to Retinoic acid receptor RXR-beta was determined in a competitive binding assay.

Test [6] deals with T3, Retinoic acid receptor RXR-beta. Briefly: Ability to activate gene expression at Retinoic acid receptor RXR-beta was evaluated in a cotransfection assay.

One may read the Kd as the concentration at which binding is half-saturated. A low value points to higher affinity. As a reminder, the EC50 is the concentration giving half of the maximal effect. As for `Cc1cc2c(cc1C(=O)c1ccccc1C(=O)O)C(C)(C)CCC2(C)C`, the Kd in test [1], in test [3] and in test [5] was over 1 µM throughout. Moreover, the EC50 in test [2], in test [4] and in test [6] was over 10 µM throughout.
On to `Cc1cc2c(cc1C1(c3ccc(C(=O)O)cc3)CO1)C(C)(C)CCC2(C)C` (configuration not stated), for which the figures for the Kd in test [1], in test [3] and in test [5] were 0.67 µM, 0.547 µM and 0.19 µM, respectively. Also, the EC50 in test [2] was 0.051 µM; in test [4], 0.047 µM; in test [6], 0.067 µM.
`Cc1cc2c(cc1C(=O)c1cccc(C(=O)O)c1)C(C)(C)CCC2(C)C`: the Kd in test [1], in test [3] and in test [5] was over 1 µM in each case. For the same compound, the EC50 in test [2], in test [4] and in test [6] was over 10 µM throughout.
Consider `Cc1cc2c(cc1Oc1ccc(C(=O)O)cc1)C(C)(C)CCC2(C)C`, for which the Kd in test [1] amounted to 0.52 µM; in test [3], 0.45 µM; in test [5], 0.77 µM. Further, the 50% effective concentration (EC50) in test [2] worked out at 1 µM; in test [4] it was 0.43 µM; in test [6], 1.9 µM.
Turning to `C=C(c1ccc(C(=O)O)cc1)c1cc2c(cc1C)C(C)(C)C(C)C2(C)C` (configuration not stated), the Kd is 0.176 µM in test [1], 0.283 µM in test [3] and 0.291 µM in test [5]. For the same compound, the EC50 in test [2] amounted to 0.3 µM; in test [4], 0.5 µM; in test [6] it was 0.28 µM.
On to `Cc1cc2c(cc1C(C)(C)c1ccc(C(=O)O)cc1)C(C)(C)CCC2(C)C`, for which the dissociation constant (Kd) in test [1], in test [3] and in test [5] was over 1 µM each time. Moreover, the results for the EC50 in test [2], in test [4] and in test [6] were 0.65 µM, 0.65 µM and 1.9 µM, respectively.
Take `Cc1cc2c(cc1Cc1ccc(C(=O)O)cc1)C(C)(C)CCC2(C)C`: the dissociation constant (Kd) in test [1], in test [3] and in test [5] was over 1 µM in each case. In addition, the EC50 in test [2] came to 0.46 µM; in test [4] it was 0.44 µM; in test [6], 1.2 µM.
Take `C=C(c1ccc(C(=O)O)cc1)c1cc2c(cc1C)CCCC2(C)C`: the Kd in test [1], in test [3] and in test [5] was over 1 µM throughout. Moreover, the figures for the concentration giving a half-maximal response (EC50) in test [2], in test [4] and in test [6] were 2.4 µM, 2.6 µM and 2.4 µM, respectively.
For `Cc1cc2c(cc1C(C)c1ccc(C(=O)O)cc1)C(C)(C)CCC2(C)C` (configuration not stated), the Kd in test [1] stood at 0.11 µM; in test [3], 0.2 µM; in test [5], 0.15 µM. Moreover, the concentration giving a half-maximal response (EC50) in test [2] was 0.47 µM; in test [4], 0.34 µM; in test [6], 0.31 µM.
In the case of `C=C(c1ccc(C(=O)O)cc1)c1cc2c(cc1C)C(C)(C)CCC2`, the Kd in test [1] was 1.16 µM; in test [3], 1.74 µM; in test [5], 0.853 µM. The EC50 worked out at 1.2 µM in test [2], 0.6 µM in test [4] and 0.77 µM in test [6].
On to `Cc1cc2c(cc1C1(c3ccc(C(=O)O)cc3)CC1)C(C)(C)CCC2(C)C`, for which the Kd in test [1] is 0.046 µM; in test [3] it was 0.025 µM; in test [5], 0.07 µM. The EC50 in test [2] worked out at 0.026 µM; in test [4], 0.017 µM; in test [6], 0.022 µM.
`CC(C)=C(c1ccc(C(=O)O)cc1)c1cc2c(cc1C)C(C)(C)CCC2(C)C`: the values for the Kd in test [1], in test [3] and in test [5] were 0.05 µM, 0.15 µM and 0.16 µM, respectively. For the same compound, the EC50 in test [2] worked out at 0.3 µM; in test [4], 0.24 µM; in test [6], 0.13 µM.
